From ChEMBL document CHEMBL2384922, “Synthesis and evaluation of carbamoylmethylene linked prodrugs of BMS-582949, a clinical p38α inhibitor” (Bioorg Med Chem Lett, 2013)
≈ marks a conversion by molar mass, not a printed value.

Tests used:
[1] = Aqueous solubility of the compound at pH 6.5; type: physicochemical
[2] = Half life of the compound at pH 7.4 at 37 degC by solution stability test; type: physicochemical; conditions: buffer
Summary of the method: (§1)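 Chemical stability in aqueous solution at 37 °C, at pH 1.0 or pH 7.4. Half-life determined for each condition, in hours.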

[3] = Aqueous solubility of the compound at pH 1; type: physicochemical
[4] = Half life of the compound at pH 1 at 37 degC by solution stability test; type: physicochemical; conditions: buffer; summary of the method: as §1
[5] = AUC (0 to 24 hrs) in rat at 100 mg/kg, po administered in 0.75% methocel vehicle as suspension; type: ADME, organism-based; parameters: time < 24 hr, dose 100 mg/kg, route oral; conditions: plasma
Summary of the method: (§2)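 Oral dosing to rats as a methocel suspension. Prodrug given at 142 mpk (equivalent to 100 mpk of parent); parent given at 100 mpk. Parent drug measured in plasma over 24 h, giving Cmax, Tmax and AUC0–24h. The prodrug itself was also monitored in plasma.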

[6] = Cmax in rat at 100 mg/kg, po administered in 0.75% methocel vehicle as suspension; type: ADME, organism-based; parameters: dose 100 mg/kg, route oral; conditions: in vivo; summary of the method: as §2
[7] = Tmax in rat at 100 mg/kg, po administered in 0.75% methocel vehicle as suspension; type: ADME, organism-based; parameters: dose 100 mg/kg, route oral; conditions: in vivo; summary of the method: as §2
[8] = Cmax in rat at 10 mg/kg, po administered with 1:1 PEG 300/water as vehicle; type: ADME, organism-based; parameters: dose 10 mg/kg, route oral; conditions: in vivo
Summary of the method: (§3)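 Oral dosing to rats as a solution in 1:1 PEG 300/water. Prodrug given at 14.2 mpk (equivalent to 10 mpk of parent); parent given at 10 mpk. Plasma levels of the parent drug measured over 24 h, giving Cmax, Tmax and AUC0–24h. The prodrug itself was also monitored in plasma.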

[9] = AUC (0 to 24 hrs) in rat at 10 mg/kg, po administered with 1:1 PEG 300/water as vehicle; type: ADME, organism-based; parameters: time < 24 hr, dose 10 mg/kg, route oral; conditions: plasma; summary of the method: as §3
[10] = Tmax in rat at 10 mg/kg, po administered with 1:1 PEG 300/water as vehicle; type: ADME, organism-based; parameters: dose 10 mg/kg, route oral; conditions: in vivo; summary of the method: as §3
[11] = Half life of the compound at pH 7.5 at 25 degC by solution stability test; type: physicochemical; conditions: buffer
Rattus norvegicus [12] = test: AUC (0 to 24 hrs) in rat assessed as parent compound BMS-582949 at 142 mg/kg, po administered in 0.75% methocel vehicle as suspension; type: ADME, organism-based, Plasma; parameters: time < 24 hr, dose 142 mg/kg, route oral; conditions: in vivo; summary of the method: as §2
Rattus norvegicus [13] = test: Cmax in rat assessed as parent compound BMS-582949 at 142 mg/kg, po administered in 0.75% methocel vehicle as suspension; type: ADME, organism-based; parameters: dose 142 mg/kg, route oral; conditions: in vivo; summary of the method: as §2
Rattus norvegicus [14] = test: Tmax in rat assessed as parent compound BMS-582949 at 142 mg/kg, po administered in 0.75% methocel vehicle as suspension; type: ADME, organism-based; parameters: dose 142 mg/kg, route oral; conditions: in vivo; summary of the method: as §2
Rattus norvegicus [15] = test: AUC (0 to 24 hrs) in rat assessed as parent compound BMS-582949 at 14.2 mg/kg, po administered in 1:1 PEG 300/water as vehicle; type: ADME, organism-based, Plasma; parameters: time < 24 hr, dose 14.2 mg/kg, route oral; conditions: in vivo; summary of the method: as §3
Rattus norvegicus [16] = test: Tmax in rat assessed as parent compound BMS-582949 at 14.2 mg/kg, po administered in 1:1 PEG 300/water as vehicle; type: ADME, organism-based; parameters: dose 14.2 mg/kg, route oral; conditions: in vivo; summary of the method: as §3
Rattus norvegicus [17] = test: Cmax in rat assessed as parent compound BMS-582949 at 14.2 mg/kg, po administered in 1:1 PEG 300/water as vehicle; type: ADME, organism-based; parameters: dose 14.2 mg/kg, route oral; conditions: in vivo; summary of the method: as §3
[18] = Aqueous solubility of the compound at pH 3.1; type: physicochemical
[19] = Aqueous solubility of the compound at pH 4.6; type: physicochemical

## CCCNC(=O)c1cn2ncnc(Nc3cc(C(=O)N(C(=O)OCOC(=O)/C=C/C(=O)O)C4CC4)ccc3C)c2c1C
[1]
  solubility: 1570 µg/mL (≈ 2710 µM)
[2]
  half-life: 21.8 h
[3]
  solubility: 166 µg/mL (≈ 287 µM)
[4]
  half-life: 34.5 h

## CCCNC(=O)c1cn2ncnc(Nc3cc(C(=O)NC4CC4)ccc3C)c2c1C [BMS-582949]
[5]
  AUC(0-t) at 24 h: 5.6 µM·h
[6]
  Cmax: 0.8 µM
[7]
  Tmax: 1.7 h
[8]
  Cmax: 6.5 µM
[9]
  AUC(0-t) at 24 h: 53.3 µM·h
[10]
  Tmax: 1 h

## COc1ccc(CCNC(=O)OCOP(=O)(O)O)cc1OC
[11]
  half-life: 1150 h

## CCCNC(=O)c1cn2ncnc(N(C(=O)OCOP(=O)(O)O)c3cc(C(=O)NC4CC4)ccc3C)c2c1C
[2]
  half-life: < 0.25 h
[4]
  half-life: 8.5 h

## CCCNC(=O)c1cn2ncnc(Nc3cc(C(=O)N(C(=O)OCOC(=O)[C@H](C)N)C4CC4)ccc3C)c2c1C.Cl
[2]
  half-life: < 0.25 h
[4]
  half-life: 3 h

## CCCNC(=O)c1cn2ncnc(N(C(=O)OCOC(=O)[C@H](C)N)c3cc(C(=O)NC4CC4)ccc3C)c2c1C.Cl.Cl
[2]
  half-life: < 0.25 h
[4]
  half-life: 3.2 h

## CCCN(C(=O)OCOP(=O)(O)O)C(=O)c1cn2ncnc(Nc3cc(C(=O)NC4CC4)ccc3C)c2c1C
[2]
  half-life: < 0.25 h
[4]
  half-life: 26.8 h

## CCCNC(=O)c1cn2ncnc(N(C(=O)OCOC(=O)/C=C/C(=O)O)c3cc(C(=O)NC4CC4)ccc3C)c2c1C
[1]
  solubility: 1150 µg/mL (≈ 1990 µM)
[2]
  half-life: 14.6 h
[3]
  solubility: 8 µg/mL (≈ 13.8 µM)
[4]
  half-life: 129 h

## CCCNC(=O)c1cn2ncnc(Nc3cc(C(=O)N(C(=O)OCOP(=O)(O)O)C4CC4)ccc3C)c2c1C
[2]
  half-life: < 0.25 h
[4]
  half-life: 20.5 h

## CCCN(C(=O)OCOC(=O)/C=C/C(=O)O)C(=O)c1cn2ncnc(Nc3cc(C(=O)NC4CC4)ccc3C)c2c1C
Rattus norvegicus [12]
  AUC: 213.9 µM·h
Rattus norvegicus [13]
  Cmax: 21.1 µM
Rattus norvegicus [14]
  Tmax: 6 h
Rattus norvegicus [15]
  AUC: 52 µM·h
Rattus norvegicus [16]
  Tmax: 4 h
Rattus norvegicus [17]
  Cmax: 4.6 µM
[18]
  solubility: 105 µg/mL (≈ 181 µM)
[19]
  solubility: 367 µg/mL (≈ 634 µM)
[1]
  solubility: 883 µg/mL (≈ 1530 µM)
[2]
  half-life: 38.5 h
[3]
  solubility: 1180 µg/mL (≈ 2040 µM)
[4]
  half-life: 79.4 h

## CCCN(C(=O)OCOC(=O)[C@H](C)N)C(=O)c1cn2ncnc(Nc3cc(C(=O)NC4CC4)ccc3C)c2c1C.Cl.Cl
[2]
  half-life: < 0.25 h
[4]
  half-life: 3.2 h

## O=C(OCOP(=O)(O)O)OC1Cc2ccccc2C1
[11]
  half-life: 0.967 h
